Laboratory results from ChEMBL document CHEMBL4028901, “Novel Antitubercular 6-Dialkylaminopyrimidine Carboxamides from Phenotypic Whole-Cell High Throughput Screening of a SoftFocus Library: Structure-Activity Relationship and Target Identification Studies” (J Med Chem, 2017).
Converted amounts (≈) assume the structure as drawn.

System: Mycobacterium tuberculosis
Experiment: Antibacterial activity against Mycobacterium bovis BCG grown in 7H9 medium after 6 days by resazurin-based fluorescent method
Format: functional
Settings: variant bovis BCG, 144 h
Outline: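 M. bovis BCG at 10⁵ CFU/ml in 7H9 with 0.025% tyloxapol and 2% glucose. Compounds tested as 10 two-fold dilutions from 50 μM. Incubated 6 days at 37 °C, then resazurin added for a further 48 h. Endpoint fluorescence read at excitation 530 nm, emission 590 nm.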

SMILES: CN1CCN(c2ccc(NC(=O)c3cc(N(CCCN)Cc4ccccc4)ncn3)cc2)CC1
- MIC: 18.6 µM (≈ 8.55 µg/mL)
